ERAP1 HTS inh = blocks human ERAP1 aminopeptidase activity; Q9NZ08; recombinant ERAP1, Leu-AMC fluorescence, 60 min; inhibition, % at 10.7 µM; 0.15% of 340,000 active;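 active means mean replicate inhibition of at least 30%, or all replicates individually reaching that 30% level; inactive means mean below 30% and not every replicate reaching it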;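 further: 0% = neutral control wells and 100% = L-leucinethiol positive control wells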
MLL AF4-AF9 inh = blocks AF4 peptide binding to human AF9. AID 651704. P42568. 0.47% of 350,000 active. inhibition, % at 10 µM. AlphaScreen, biotin-AF4 peptide binding to FLAG-AF9;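 active means every replicate reaching a set inhibition limit, whatever the replicate mean, cut at about 25% in these data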;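 further: 0% = plate neutral control median and 100% = total signal loss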
S100A4 inh HTS = inhibitors of human S100A4 binding to myosin IIA peptide. P26447. S100A4/TAMRA-MyoIIA peptide fluorescence polarization. inhibition, % at 10.7 µM. 0.14% of 360,000 active. AID 652163;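 active means mean inhibition of at least 70% across replicates, with every replicate also reaching that level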
Target sequence (P26447 whole entry, looked up): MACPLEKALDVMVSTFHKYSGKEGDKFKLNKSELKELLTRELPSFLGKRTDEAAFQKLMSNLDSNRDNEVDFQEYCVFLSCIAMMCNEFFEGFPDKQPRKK
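Test system: S100A4 monomer protein; Medium: HEPES pH 7.2 with CaCl2, KCl, NaCl, DTT, Triton; Probe or stimulus: TAMRA-labelled myosin IIA heavy-chain peptide probe, 5 nM; Doses: one dose per compound; Times: polarization read 5 min after assay mix addition, stable 5–60 min; Benchmarks: neutral control DMSO, positive control TFP.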
rRNA inh HTS = inhibits bacterial ribosomal RNA function over humanized ribosomes; E. coli WT GFP vs humanized-ribosome RFP mutants, fluorescence, 24 h; stronger effect = lower value; DMSO median 0, no signal -100; GFP signal change (wild-type ribosome), % (concentration not given with the values); 1.6% of 350,000 active;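 active means significant combined selectivity score with lowered wild-type GFP, culture density cut under 30%, mutant RFP and density less affected; inactive means any of these conditions unmet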
E-selectin induc = induces E-selectin expression in human endothelial cells; HUVEC E-selectin immunofluorescence imaging; normalized: neutral wells 0, TNF-alpha wells 100; activation, % at 7.58 µM; 0.37% of 260,000 active;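 active means mean E-selectin-positive cell signal at least 10% of the positive control, reached in at least 60% of replicates, without over 20% cell loss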
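System: HUVEC, human umbilical vein endothelial cells; quantity: 3,000 cells/well; buffer or medium: EGM-2 medium, gelatin-coated wells; dosing: single-point compound dose; detection: immunofluorescence imaging; evaluation: % PE-positive cells; benchmarks: TNF-alpha, DMSO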
SIRT5 block = blocks human SIRT5 desuccinylation of peptide; Q9NXA8; Purified SirT5, succinyl-peptide AMC, trypsin-coupled fluorescence; inhibition, % at 15 µM; 1.1% of 330,000 active; in the data active means inhibition above about 15%
Target sequence (Q9NXA8 whole entry, looked up): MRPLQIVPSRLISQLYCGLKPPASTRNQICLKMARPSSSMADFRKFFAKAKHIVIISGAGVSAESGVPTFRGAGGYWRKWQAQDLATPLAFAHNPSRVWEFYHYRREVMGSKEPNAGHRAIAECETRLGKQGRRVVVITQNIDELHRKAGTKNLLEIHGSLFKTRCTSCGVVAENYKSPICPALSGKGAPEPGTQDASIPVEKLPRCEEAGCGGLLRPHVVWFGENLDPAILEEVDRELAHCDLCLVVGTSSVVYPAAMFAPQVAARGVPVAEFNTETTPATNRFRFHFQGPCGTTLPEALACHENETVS
Active calls of the source: *; · = not tested or not shown. Sampled rows, rich in hits. Any-hit rate of the full collection: about 3.4%.

SMILES	ERAP1 HTS inh	MLL AF4-AF9 inh	S100A4 inh HTS	rRNA inh HTS	E-selectin induc	SIRT5 block
C[C@H](CO)N1C[C@H](C)[C@@H](CN(C)Cc2ccc(Oc3ccccc3)cc2)Oc2c(NC(=O)Nc3ccc(F)cc3)cccc2C1=O	4	3	-11	-3	3	-1
CSc1ccc(C(=O)C2CCCN(C(=O)c3ccsc3)C2)cc1 (centres undefined)	1	-2	6	-13	0	0
O=C(Nc1ccc(Cl)c(Cl)c1)N[C@@H]1CC[C@H](CCn2cc(C3CC3)nn2)O[C@H]1CO	-1	2	51	-9	0	27*
C[C@H]1CN([C@@H](C)CO)C(=O)c2cc(-c3ccccc3)cnc2O[C@@H]1CN(C)C(=O)Nc1ccc2c(c1)OCO2	1	2	11	0	0	9.5*
Cc1cccn2c(=O)c3cc(C(=O)NCC4CCCO4)c(=N)n(CC4CCCO4)c3nc12 (centres undefined)	82*	-3	1	4	·	-146
O=C(C[C@@H]1CC[C@H]2[C@@H](COC[C@@H](O)CN2S(=O)(=O)c2ccccc2)O1)NCc1ccc(-c2ccccc2)cc1	1	10	1	1	1	13
CCOc1cccc(/C=N/NC(=O)c2cc(C3CC3)[nH]n2)c1O	0	1	-1	-17*	·	2
Cc1ccc(-n2nnnc2-c2cnc3ccc(Cl)cc3c2-c2ccccc2)cc1	·	·	·	·	1	·
CCOC(=O)N1CCC(N2Cc3cccc(C(=O)Nc4ccccc4OC)c3C2=O)CC1	-3	2	5	-21*	·	-6
CCCC(=O)N1CCC(Cc2ccccc2)CC1	2	-2	-23	10	0	5
O=C1/C(=C/C=C/c2ccco2)SC(=S)N1NS(=O)(=O)c1ccccc1	8	-3	-12	8	·	43*
CN(Cc1ccccc1)C(=O)c1[nH]cnc1C(=O)Nc1ccc(Br)cc1F	7	-10	-2	-23	0	18*
CCCn1nc(NS(=O)(=O)c2ccccc2[N+](=O)[O-])c2cc3ccccc3nc21	2	1	1	-21*	·	-1
CCN(CC)C(=N)/C(C#N)=N/Nc1ccccc1	·	4	-7	-2	·	17*
O=C(c1ccccc1)N1C[C@H]2[C@@H](c3ccccc31)[C@H](CO)N2Cc1cc(F)ccc1F	1	1	1	-4	0	1
COc1cccc(NC(=O)Nc2cccn(Cc3ccc(C)cc3)c2=O)c1	0	0	-1	-29*	-1	-2
CC(C)C#Cc1cnc2c(c1)C(=O)N([C@H](C)CO)C[C@H](C)[C@H](CN(C)C(=O)Nc1ccc(F)cc1)O2	12	3	78*	2	1	3
N#Cc1cc(Sc2ccccn2)c([N+](=O)[O-])cc1C#N	6	0	-4	-17	3	1
CCCCC(CC)C1OCC(C[N+]2(C)CCOCC2)O1 (centres undefined)	83*	-3	-5	7	1	-4
CC[n+]1c(/C=C/c2ccc(OC)c(OC)c2)ccc2ccccc21	16	0	-5	47	0	-4
Cc1ccc(CNc2ncnc3cc(Cl)ccc23)cc1	-3	0	-1	-6	0	-3
Cc1cccc(-c2oc3ccc(-c4ccc5c(c4)OCO5)cc3c2-c2ccc(OC3CCCCO3)cc2)c1 (centres undefined)	-2	-1	107*	9	0	·
O=C(C[C@H]1CC[C@@H](NC(=O)Nc2ccccc2F)[C@@H](CO)O1)NCc1ccc(F)cc1	-8	-3	1	0	1	0
COc1cc(/C=C2\SC(=S)N(C(Cc3ccccc3)C(=O)O)C2=O)ccc1O (centres undefined)	11	-16	-12	-54	0	8
Nc1ccc(N2CCOCC2)c(S(=O)(=O)Nc2cc(Cl)ccc2Cl)c1	4	4	-2	-26*	0	4
SMILES	ERAP1 HTS inh	MLL AF4-AF9 inh	S100A4 inh HTS	rRNA inh HTS	E-selectin induc	SIRT5 block
Cc1ccc(S(=O)(=O)N(C)C[C@@H]2OCCCC[C@@H](C)Oc3ccc(NC(=O)Nc4c(C)noc4C)cc3C(=O)N([C@@H](C)CO)C[C@@H]2C)cc1	1	2	-12	0	·	-2
CN(C)C(=O)[C@@H]1[C@@H](CO)[C@@H]2Cn3c(ccc(-c4ccccc4)c3=O)[C@H]1N2CCc1ccccc1	2	-2	-7	-2	0	29*
COCC(=O)N1C[C@H](C)[C@@H](OC)CN(C)C(=O)c2cc(NS(C)(=O)=O)ccc2OC[C@H]1C	·	·	·	4	·	·
CCOC(=O)N1CCN(C(=O)CSc2ccc3nnc(-c4ccccn4)n3n2)CC1	-2	-4	-4	4	1	16*
Cc1cc(/C=C(\C#N)C(=O)N2CCOCC2)c(C)n1C1CCCC1	11	2	-7	-22*	0	-2
COc1ccc(NC(=O)C2=CC=CN3CCS(=O)(=O)N=C23)c(OC)c1	0	1	-11	4	0	28*
CO[C@H]1CN(C)C(=O)c2ccc(NC(=O)C3CC3)cc2OC[C@H](C)N(Cc2ccccc2)C[C@@H]1C	1	0	-3	-3	0	0
CC(=O)/C(=N/Nc1ccc(C)cc1)Sc1nnc(CCc2ccccc2)n1-c1ccccc1	-1	5	-7	9	·	-4
COc1ccc(-c2n[nH]c(=S)n2-c2ccccc2C)cc1	1	-4	1	-4	·	-4
Cc1ccc(S(=O)(=O)N[C@@H]2CC[C@@H](CC(=O)N3CCC(Cc4ccccc4)CC3)O[C@@H]2CO)cc1	1	2	-2	-8	0	1
Cc1cc(C)n2c(Nc3ccc4c(c3)OCCO4)c(-c3ccccn3)nc2n1	54*	18	-7	5	0	·
CC1(c2nnc(-c3ccncc3)o2)CC(c2c(Cl)cccc2Cl)=NO1 (centres undefined)	1	14	-1	-22	0	0
C[C@@H]1CN([C@@H](C)CO)C(=O)c2cc(-c3ccc(F)cc3)cnc2O[C@@H]1CN(C)CC1CC1	0	4	-12	5	-1	-3
C[C@H]1CN([C@@H](C)CO)C(=O)c2cc(Br)cnc2O[C@H]1CN(C)S(=O)(=O)c1ccccc1	1	-11	1	-3	0	5
